Most compounds without a hit are left out; they make up all but 2.7% or so of the library.
RBBP9 inh: human RBBP9 hydrolase inhibition; O75884; recombinant RBBP9, FP-Rh probe fluorescence polarization; inhibition, % at 7.94 µM; 0.2% of 220,000 active;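 active = inhibition above the campaign mean of all tested compounds plus 3 SD, cut at about 14% in these data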;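 also: plate controls were DMSO wells with RBBP9 for no effect and wells lacking RBBP9 protein for full effect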
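Measured by: FP readout at 525/598 nm; material: recombinant human RBBP9; also added: Serine-hydrolase probe FP-Rh, 375 nM pre-mixing; medium: Tris buffer pH 8.0, NaCl, Pluronic; replication: one well per compound; doses: one concentration, 7.94 µM nominal, 0.794% DMSO; timing: preincubation 30 min plus labeling 45 min at 25 °C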
PAD4 inh: inhibitors of human PAD4. Q9UM07. recombinant PAD4, RCA probe fluorescence polarization. inhibition, % at 6.36 µM. 0.41% of 330,000 active;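 active = percent inhibition above a cutoff equal to the mean of all tested compounds plus 3 SD, cut at about 15% in these data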;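 also: 0% = PAD4 with RCA probe and DMSO and 100% = probe without PAD4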
PRMT1 inh: blocks human protein arginine methyltransferase 1. Q99873. recombinant PRMT1, activity-based probe fluorescence polarization. inhibition, % at 2.79 µM. 1.3% of 370,000 active. AID 652257;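 active = inhibition above about 21% made by adding two undisclosed values, limit read from the data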
SIAE inh: human SIAE inhibition, primary screen. Q9HAT2. SIAE FP-Rh probe binding, fluorescence polarization. inhibition, % at 9.66 µM. 0.69% of 370,000 active. AID 1053197;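 active = inhibition above a cutoff: mean of compounds within the control limits plus 3 SD of those, cut at about 17% in these data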;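 also: 0% = plate median of compound wells and 100% = probe without SIAE protein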
Target sequence (Q9HAT2 whole entry, looked up): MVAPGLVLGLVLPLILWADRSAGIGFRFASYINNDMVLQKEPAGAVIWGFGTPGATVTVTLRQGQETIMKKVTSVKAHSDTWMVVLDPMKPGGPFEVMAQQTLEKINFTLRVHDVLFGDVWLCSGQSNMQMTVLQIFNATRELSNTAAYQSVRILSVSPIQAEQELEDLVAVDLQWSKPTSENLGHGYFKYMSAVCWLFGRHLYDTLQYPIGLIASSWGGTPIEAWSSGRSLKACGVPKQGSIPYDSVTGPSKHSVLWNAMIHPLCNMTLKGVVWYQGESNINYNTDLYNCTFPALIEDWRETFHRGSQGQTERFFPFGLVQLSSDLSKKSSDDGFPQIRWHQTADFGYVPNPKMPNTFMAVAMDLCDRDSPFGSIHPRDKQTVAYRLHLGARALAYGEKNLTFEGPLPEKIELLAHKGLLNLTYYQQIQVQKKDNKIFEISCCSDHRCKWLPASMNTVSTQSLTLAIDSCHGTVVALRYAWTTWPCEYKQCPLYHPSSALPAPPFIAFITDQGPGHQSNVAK
GSTO1 inh: counter-screen for RBBP9 inhibitors: inhibitors of human GSTO1. inhibition, % at 5.96 µM. recombinant GSTO1, activity-based probe fluorescence polarization. P78417. 1.1% of 300,000 active;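 active = inhibition above the campaign mean inhibition plus 3 SD, cut at about 35% in these data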;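 also: 0% = GSTO1-1 with DMSO and 100% = wells lacking GSTO1-1 enzyme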
RBBP9 inh conf: confirmation of human RBBP9 inhibitors; 36% of 410 active; recombinant RBBP9, FP-Rh probe fluorescence polarization; inhibition, % at 7.94 µM; shares compounds with RBBP9 inh; AID 1537;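 active = inhibition above the hit cutoff derived for the primary screen, cut at about 15% in these data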;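 also: 0% = RBBP9 with DMSO and 100% = wells lacking RBBP9 protein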
GSTO1 confirm: GSTO1 (human) inhibition, confirmation | recombinant GSTO1, probe fluorescence polarization | AID 2176 | shares compounds with GSTO1 inh | inhibition, % at 5.96 µM | 54% of 2,400 active;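 active = inhibition above the primary screen's cutoff, its mean inhibition plus 3 SD, cut at about 35% in these data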;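 also: loss of polarization as inhibitors block binding of rhodamine sulfonate ester activity probe; 0% = GSTO1 with DMSO and 100% = wells lacking GSTO1 enzyme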
Starred values were filed as active, the others as inactive; . = no result given.

SMILES	RBBP9 inh	PAD4 inh	PRMT1 inh	SIAE inh	GSTO1 inh	GSTO1 confirm	others
CC(C)C[C@H]1C(=O)N2CCC[C@H]2[C@]2(O)O[C@](NC(=O)[C@@H]3C=C4c5cccc6[nH]cc(c56)C[C@H]4N(C)C3)(C(C)C)C(=O)N12	.	7	.	.	51*	6
CCCCCn1c(NC(=O)c2ccco2)c(C(=O)OCC)c2nc3ccccc3nc21	-8	7	.	.	74*	.
CN1CCN2c3ccc(N)cc3CC3(C(=O)NC(=O)NC3=O)C2C1 (stereo not drawn)	21*	.	0	0	.	.	RBBP9 inh conf=65*
CCCN1CCc2cccc3c2[C@H]1Cc1ccc(O)c(O)c1-3	.	4	.	.	93*	9
c1cc2c(cc1N1CCOCC1)CNCc1cnnn1-2	.	.	0	3	.	.
C=CCN(CC=C)Cc1c[nH]c2ccccc12	1	-6	0	4	18	.
O=C(c1ccc(N2CC3CC(C2)c2cccc(=O)n2C3)c([N+](=O)[O-])c1)N1CCCCC1 (stereo not drawn)	-2	-2	-5	-1	-2	.
Cc1nn(C)c(C)c1/C=C1/CC2C3CC=C4CC(O)CCC4(C)C3CCC2(C)C1=O (stereo not drawn)	-4	4	-2	8	-4	.
COc1ccc(Cn2c(N)c(C(=O)NCc3ccco3)c3nc4ccccc4nc32)cc1OC	6	-4	7	-13	53*	.
CC12CCC3C(CC=C4CC5(CCC43C)OCCO5)C1CCC2=O (stereo not drawn)	-3	2	-2	3	-2	.
COc1ccc2c(c1O)-c1c(OC)c(OC)cc3c1[C@H](C2)N(C)CC3	.	-3	0	1	5	.
Clc1ccc(CO/N=C(\Cn2ccnc2)c2ccc(Cl)cc2Cl)c(Cl)c1	.	-2	.	.	2	.
CC(=O)c1ccc2c(c1)C1C(Cl)C(Sc3ccccc3[N+](=O)[O-])CC1C(c1ccccc1)N2 (stereo not drawn)	10	-9	17	18*	7	.
CCOC(=O)c1c(N)n(CCCOC(=O)c2ccco2)c2nc3ccccc3nc12	-1	-3	-2	-9	33	.
CC(C)CN(CC(C)C)c1ccc(C=C2C(=O)NC(=S)NC2=O)cc1[N+](=O)[O-]	-3	-5	17	10	42*	27
COC(=O)C1=C(c2cc3ccccc3o2)C[C@@H]2CC[C@H]1N2C(=O)NCc1ccccc1	.	-1	-2	-1	11	.
CCN1C[C@]2(C)CC[C@H](O)[C@]34C1[C@H](C[C@H]23)[C@@]1(O)C[C@H](OC)[C@H]2C[C@@H]4[C@@H]1C2O (stereo partly drawn)	.	2	-1	-2	3	.
Nc1c(C(=O)NC2CCCC2)c2nc3ccccc3nc2n1CC1CCCO1 (stereo not drawn)	-2	19*	-1	-2	66*	.
COc1cc(O)c(C(=O)O)c(-c2cc(O)c(O)cc2C)c1	.	1	67*	13	64*	23
C[C@]12CC[C@@H]3c4ccc(O)c(O)c4CC[C@H]3[C@@H]1CC[C@@H]2O	-2	1	35*	-7	61*	8
CN1C(=O)C(Cc2ccccc2)C(=O)N(C)C1=O	.	.	3	7	.	.
CN1C(=O)C(Cc2ccc3c(c2)OCO3)C(=O)N(C)C1=O	-4	-2	.	.	41*	.
O=S(=O)(c1ccc(F)cc1)N1CN2CCN(C2)C1	.	0	1	6	-1	.
CC1Oc2cc3c(-c4c(O)cc(O)c5c(O)c6c(cc45)OC(C)C(C)C6=O)c(O)cc(O)c3c(O)c2C(=O)C1C (stereo not drawn)	14	-7	.	.	73*	60*
CCN(CC)c1ccc(C=C2C(=O)NC(=S)NC2=O)cc1	2	0	10	-7	2	.
C=C(C)Cn1c(=O)n(CC2CS2)c2ccccc21 (stereo not drawn)	-4	-1	-2	-14	50*	46*
C=CCN1C(=O)NC(=O)/C(=C/c2ccc(OC)c(COc3ccc(NC(C)=O)cc3)c2)C1=O	1	1	2	3	-1	.
N=c1sccn1Cc1ccc(Cl)cc1Cl	-5	0	0	5	75*	7
C[C@]12CC[C@H]3[C@@H](CCC4=CC(=O)CC[C@@H]43)[C@@H]1CC[C@@H]2O	.	5	5	-2	.	.

Source: PubChem BioAssay
